Results as given in ChEMBL document CHEMBL5247578, “Effective synthesis of benzimidazoles-imidazo[1,2-a]pyrazine conjugates: A comparative study of mono-and bis-benzimidazoles for antitumor activity” (Eur J Med Chem, 2019).

Tests used:
SF-295 = assay: Antiproliferative activity against human SF-295 cells assessed as cell growth at 0.0001 M incubated for 48 hrs by SRB assay relative to control; type: functional; settings: read-out: Activity
SK-MEL-5 = assay: Growth inhibition against human SK-MEL-5 cells assessed as total growth inhibitory concentration incubated for 48 hrs by sulforhodamine B assay; type: functional
SF-268 = assay: Growth inhibition against human SF-268 cells assessed as total growth inhibitory concentration incubated for 48 hrs by sulforhodamine B assay; type: functional
OVCAR-8 = assay: Antiproliferative activity against human OVCAR-8 cells assessed as cell growth at 0.0000001 M incubated for 48 hrs by SRB assay relative to control; type: functional; settings: dose 100 nM, read-out: Activity
A498 [1] = assay: Antiproliferative activity against human A498 cells assessed as cell growth at 0.000001 M incubated for 48 hrs by SRB assay relative to control; type: functional; settings: read-out: Activity
In short: (§1)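 NCI-60 five-dose screen over 10^-4–10^-8 M (10-fold dilutions). Cells grown in RPMI 1640 with 5% FBS and 2 mM L-glutamine, seeded at 5,000–40,000 cells/well and preincubated 24 h. Drug from DMSO stock, 48 h at 37 °C, 5% CO2. Adherent cells TCA-fixed and stained with 0.4% SRB; A515 read. Percent growth = (Ti−Tz)/(C−Tz)×100, or (Ti−Tz)/Tz×100 when Ti<Tz.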

MDA-MB-435 = assay: Antiproliferative activity against human MDA-MB-435 cells assessed as cell growth at 0.00001 M incubated for 48 hrs by SRB assay relative to control; type: functional; settings: read-out: Activity
NCI-H522 [2] = assay: Antiproliferative activity against human NCI-H522 cells assessed as cell growth at 0.00001 M incubated for 48 hrs by SRB assay relative to control; type: functional; settings: read-out: Activity
SK-OV-3 = assay: Antiproliferative activity against human SK-OV-3 cells assessed as cell growth at 0.0000001 M incubated for 48 hrs by SRB assay relative to control; type: functional; settings: dose 100 nM, read-out: Activity
SK-MEL-2 [3] = assay: Antiproliferative activity against human SK-MEL-2 cells assessed as cell growth at 0.0000001 M incubated for 48 hrs by SRB assay relative to control; type: functional; settings: dose 100 nM, read-out: Activity
MDA-MB-468 [4] = assay: Growth inhibition against human MDA-MB-468 cells assessed as total growth inhibitory concentration incubated for 48 hrs by sulforhodamine B assay; type: functional
SNB-75 = assay: Growth inhibition against human SNB-75 cells incubated for 48 hrs by sulforhodamine B assay; type: functional
Hs-578T [5] = assay: Antiproliferative activity against human Hs-578T cells assessed as cell growth at 0.00000001 M incubated for 48 hrs by SRB assay relative to control; type: functional; settings: dose 10 nM, read-out: Activity
In short: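 NCI-60 five-dose mode, 10^-4 to 10^-8 M in 10-fold steps. RPMI 1640, 5% FBS, 2 mM L-glutamine; 24 h preincubation, then 48 h drug exposure at 37 °C. Stocks in DMSO at 400× the top concentration, diluted in medium with gentamicin. TCA fixation, SRB staining, absorbance at 515 nm. Percent growth from time-zero (Tz), control (C) and test (Ti) readings.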

U-251 = assay: Growth inhibition against human U-251 cells incubated for 48 hrs by sulforhodamine B assay; type: functional
SN12C [6] = assay: Growth inhibition against human SN12C cells incubated for 48 hrs by sulforhodamine B assay; type: functional
HEK293 = assay: Cytotoxicity against human HEK293 cells assessed as reduction in cell viability at 0.0001 M incubated for 48 hrs by MTT colorimetric assay relative to control; type: toxicity, cell-based; settings: hek293, 48 h, 100 µM
SK-MEL-2 [7] = assay: Antiproliferative activity against human SK-MEL-2 cells assessed as cell growth at 0.0001 M incubated for 48 hrs by SRB assay relative to control; type: functional; settings: read-out: Activity
NCI-H226 = assay: Antiproliferative activity against human NCI-H226 cells assessed as cell growth at 0.0000001 M incubated for 48 hrs by SRB assay relative to control; type: functional; settings: dose 100 nM, read-out: Activity
Hs-578T [8] = assay: Antiproliferative activity against human Hs-578T cells assessed as cell growth inhibition by measuring lethal concentration incubated for 48 hrs by sulforhodamine B assay; type: functional; settings: read-out: LC50 (the source's name)
UO-31 = assay: Antiproliferative activity against human UO-31 cells assessed as cell growth at 0.000001 M incubated for 48 hrs by SRB assay relative to control; type: functional; settings: read-out: Activity
Calf thymus DNA [9] = assay: Displacement of ethidium bromide from calf thymus DNA assessed as quenching constant upto 85 uM by fluorescence based spectroscopic analysis; type: nucleic-acid assay; settings: Bos taurus
EKVX = assay: Antiproliferative activity against human EKVX cells assessed as cell growth at 0.00001 M incubated for 48 hrs by SRB assay relative to control; type: functional; settings: read-out: Activity
In short: (§2)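 NCI-60 five-dose screen (10^-4 to 10^-8 M). Cells grown in RPMI 1640 with 5% FBS and 2 mM L-glutamine, plated at 5,000-40,000 cells/well and preincubated 24 h. Drug given from DMSO stock, then 48 h at 37 °C, 5% CO2. For adherent lines, cells fixed with cold TCA, SRB-stained and read at 515 nm. Percent growth taken against time-zero and untreated control.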

A498 [10] = assay: Antiproliferative activity against human A498 cells assessed as cell growth at 0.0001 M incubated for 48 hrs by SRB assay relative to control; type: functional; settings: read-out: Activity; in short: as §1
Calf thymus DNA [11] = assay: Binding affinity to calf thymus DNA assessed as binding constant by Benesi-Hildebrand equation based UV-vis spectrophotometric method; type: nucleic-acid assay; settings: Bos taurus
Albumin = Albumin (Bos taurus, UniProt P02769); assay: Binding affinity to bovine serum albumin assessed as binding constant by Benesi-Hildebrand equation based UV-vis spectrophotometric method; settings: cattle
HCT-116 = assay: Antiproliferative activity against human HCT-116 cells assessed as cell growth at 0.000001 M incubated for 48 hrs by SRB assay relative to control; type: functional; settings: read-out: Activity; in short: as §2
SNB-19 = assay: Antiproliferative activity against human SNB-19 cells assessed as cell growth at 0.000001 M incubated for 48 hrs by SRB assay relative to control; type: functional; settings: read-out: Activity
MOLT-4 = assay: Growth inhibition against human MOLT-4 cells incubated for 48 hrs by sulforhodamine B assay; type: functional
Calf thymus DNA [12] = assay: Binding affinity to calf thymus DNA assessed as DNA intercalation by measuring Stem-Volmer quenching constant at temperature of 298 K by fluorescence spectroscopic method; type: nucleic-acid assay; settings: Bos taurus
NCI-H522 [13] = assay: Antiproliferative activity against human NCI-H522 cells assessed as cell growth at 0.0000001 M incubated for 48 hrs by SRB assay relative to control; type: functional; settings: dose 100 nM, read-out: Activity
SN12C [14] = assay: Antiproliferative activity against human SN12C cells assessed as cell growth inhibition by measuring lethal concentration incubated for 48 hrs by sulforhodamine B assay; type: functional; settings: read-out: LC50 (the source's name)
MDA-MB-468 [15] = assay: Antiproliferative activity against human MDA-MB-468 cells assessed as cell growth at 0.0000001 M incubated for 48 hrs by SRB assay relative to control; type: functional; settings: dose 100 nM, read-out: Activity
Calf thymus DNA [16] = assay: Binding affinity to calf thymus DNA assessed as binding constant at temperature of 298 K by Stern-Volmer quenching plot based fluorescence spectroscopic method; type: nucleic-acid assay; settings: Bos taurus
RPMI-8226 = assay: Antiproliferative activity against human RPMI-8226 cells assessed as cell growth inhibition by measuring lethal concentration incubated for 48 hrs by sulforhodamine B assay; type: functional; settings: read-out: LC50 (the source's name)

Sequence of Albumin (P02769 whole entry): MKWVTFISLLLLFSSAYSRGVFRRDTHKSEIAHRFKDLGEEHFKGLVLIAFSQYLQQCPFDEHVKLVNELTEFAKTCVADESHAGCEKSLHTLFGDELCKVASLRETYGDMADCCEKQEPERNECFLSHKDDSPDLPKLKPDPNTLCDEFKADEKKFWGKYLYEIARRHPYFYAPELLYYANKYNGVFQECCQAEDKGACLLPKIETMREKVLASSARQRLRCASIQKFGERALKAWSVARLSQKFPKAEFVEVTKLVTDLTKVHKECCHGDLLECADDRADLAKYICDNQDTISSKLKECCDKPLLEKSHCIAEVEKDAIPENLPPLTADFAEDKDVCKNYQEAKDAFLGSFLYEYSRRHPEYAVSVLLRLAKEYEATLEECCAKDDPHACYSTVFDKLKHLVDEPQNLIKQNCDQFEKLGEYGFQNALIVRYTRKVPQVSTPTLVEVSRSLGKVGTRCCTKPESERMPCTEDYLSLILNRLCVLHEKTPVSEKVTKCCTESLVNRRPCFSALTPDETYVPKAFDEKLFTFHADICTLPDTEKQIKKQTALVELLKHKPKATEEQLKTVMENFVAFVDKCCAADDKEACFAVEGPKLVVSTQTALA

Compound	growth at 100 µM (SF-295) [%]	TGI (SK-MEL-5) [µM]	TGI (SF-268) [µM]	growth at 0.1 µM (OVCAR-8) [%]	growth at 1 µM (A498 [1]) [%]	growth at 10 µM (MDA-MB-435) [%]	growth at 10 µM (NCI-H522 [2]) [%]	growth at 0.1 µM (SK-OV-3) [%]	growth at 0.1 µM (SK-MEL-2 [3]) [%]	TGI (MDA-MB-468 [4]) [µM]	GI50 (SNB-75) [µM]	growth at 0.01 µM (Hs-578T [5]) [%]	GI50 (U-251) [µM]	GI50 (SN12C [6]) [µM]	Activity (HEK293) [%]	growth at 100 µM (SK-MEL-2 [7]) [%]	growth at 0.1 µM (NCI-H226) [%]	CC50 (Hs-578T [8]) [µM]	growth at 1 µM (UO-31) [%]	Kq (Calf thymus DNA [9])	other results
COc1ccc(-c2cn3ccnc3c(-c3ccc4ncn(C5CCCCC5)c4c3)n2)cc1	2	3.2	> 100	106	44	6	-7	88	92	> 100	0.733	106	2.22	2.11	19.05	3	96	> 100	55	0.82 10^12/M/s	growth at 10 µM (EKVX): 25%; growth at 100 µM (A498 [10]): 24%; Kb (Calf thymus DNA [11]): 3.34 10^4/M; Kb (Albumin): 1.95 10^5/M; growth at 1 µM (HCT-116): 23%; growth at 1 µM (SNB-19): 45%; GI50 (MOLT-4): 2.66 µM; KSV (Calf thymus DNA [12]): 4.65 10^4/M; growth at 0.1 µM (NCI-H522 [13]): 87%; CC50 (SN12C [14]): > 100 µM; growth at 0.1 µM (MDA-MB-468 [15]): 99%; Kb (Calf thymus DNA [16]): 36.5 10^4/M; CC50 (RPMI-8226): > 100 µM
c1ccc(Cn2cnc3ccc(-c4nc(-c5ccc6c(c5)ncn6C5CCCCC5)cn5ccnc45)cc32)cc1	-38	2.96	> 100	114	97	-32	-37	95	90	4.43	1.19	99	1.99	2.27	18.05	-33	103	> 100	78	0.74 10^12/M/s	growth at 10 µM (EKVX): -31%; growth at 100 µM (A498 [10]): -83%; Kb (Calf thymus DNA [11]): 3.18 10^4/M; Kb (Albumin): 2.65 10^4/M; growth at 1 µM (HCT-116): 54%; growth at 1 µM (SNB-19): 93%; GI50 (MOLT-4): 1.67 µM; KSV (Calf thymus DNA [12]): 1.19 10^4/M; growth at 0.1 µM (NCI-H522 [13]): 90%; CC50 (SN12C [14]): > 100 µM; growth at 0.1 µM (MDA-MB-468 [15]): 104%; Kb (Calf thymus DNA [16]): 9.58 10^4/M; CC50 (RPMI-8226): > 100 µM
